Activity calls are given as the source filed them. No cut-off for these calls is given here.
Legend:
T47D [1] = experiment: Induction of apoptosis in human T47D cells assessed as chromosome fragmentation at 10 uM after 8 hrs by fluorescent microscopy
[2] = Inhibition of HDAC by cell-free enzyme assay
NCI-H1299 = experiment: Activation of p21 promoter in human H1299 cells by reporter assay; type: functional, cell-based
[3] = target: T1, Peroxisome proliferator-activated receptor gamma (Homo sapiens) (UniProt P37231); experiment: Activation of PPARgamma transfected in human MCF7 cells at 10 uM by luciferase reporter gene assay; type: cell-based
T1 sequence (whole entry): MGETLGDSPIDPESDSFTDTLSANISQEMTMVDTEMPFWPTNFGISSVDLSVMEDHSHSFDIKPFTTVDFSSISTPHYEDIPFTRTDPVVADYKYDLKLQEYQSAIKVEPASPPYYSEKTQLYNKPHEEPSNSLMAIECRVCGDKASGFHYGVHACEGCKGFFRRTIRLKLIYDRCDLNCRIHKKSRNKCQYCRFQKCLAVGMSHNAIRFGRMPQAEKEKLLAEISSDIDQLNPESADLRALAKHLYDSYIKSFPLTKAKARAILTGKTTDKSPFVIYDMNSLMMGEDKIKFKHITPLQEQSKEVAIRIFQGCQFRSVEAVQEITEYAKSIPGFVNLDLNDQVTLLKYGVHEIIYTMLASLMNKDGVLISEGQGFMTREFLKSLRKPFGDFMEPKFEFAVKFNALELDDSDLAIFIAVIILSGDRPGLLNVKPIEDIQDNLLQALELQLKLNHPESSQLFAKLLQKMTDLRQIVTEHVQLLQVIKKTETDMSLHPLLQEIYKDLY
Method in brief: (§1)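 MCF-7 or MDA-MB-231 cells grown in DMEM/F12 with 10% FCS at 37 °C, 5% CO2. Electroporated with pPPRE-aP2-tk-luc reporter (50 µg/mL) plus rat PPARγ construct pCMV-rPPARγ (10 µg/mL). Seeded 20,000 cells/well and left 20 h. Compound added in serum-free medium for 24 or 48 h. Cells lysed and luciferase read. Runs done in triplicate or quadruplicate.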

T47D [4] = experiment: Induction of apoptosis in human T47D cells assessed as chromosome fragmentation at 10 uM after 16 hrs by fluorescent microscopy
[5] = target: T1, Peroxisome proliferator-activated receptor gamma (Homo sapiens); experiment: Activation of PPARgamma transfected in human MCF7 cells at 10 uM after 48 hrs by luciferase reporter gene assay; type: cell-based
Method in brief: as §1

MCF7 [6] = experiment: Antiproliferative activity against human MCF7 cells by neutral red method; type: functional, cell-based
Method in brief: (§2)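 MCF-7 cells plated as for the reporter assay (20,000/well, 20 h), then exposed 48 h to compound added in serum-free DMEM/F12. Viability read by neutral red uptake as absorbance at 540 nm, corrected at 630 nm. Triplicate, mean ± SD.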

MCF7 [7] = experiment: Antiproliferative activity against human MCF7 cells at 10 uM up to 8 hrs by neutral red method; type: functional, cell-based
Method in brief: (§3)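 Short exposure: MCF-7 cells treated at 3, 10 or 30 µM for 1, 2, 4 or 8 h. Then washed twice with serum-free medium and grown 96 h in medium with 10% FCS, compound-free. Neutral red absorbance at 540 nm, corrected at 630 nm. Triplicate.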

MCF7 [8] = experiment: Induction of apoptosis in human MCF7 cells assessed as chromosome fragmentation at 10 uM after 8 hrs by fluorescent microscopy; type: functional, cell-based
Method in brief: (§4)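 MCF-7 cells seeded at 80,000/well on coverslips and grown 16 h. Compound added (10 µM final) in an equal volume of serum-free medium; 30 nM taxol as control. After 4, 8 or 16 h, cells fixed in MeOH, washed in PBS and mounted in DAPI. Fragmented nuclei scored by fluorescence at 400×.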

MCF7 [9] = experiment: Antiproliferative activity against human MCF7 cells at 30 uM after 8 hrs by neutral red method; type: functional
Method in brief: as §3

[10] = target: T2, Peroxisome proliferator-activated receptor gamma (Homo sapiens, UniProt P37231); experiment: Activation of PPARgamma transfected in human MCF7 cells by luciferase reporter gene assay; type: cell-based
T2 sequence (P37231 whole entry): T1 sequence (whole entry)

MCF7 [11] = experiment: Antiproliferative activity against human MCF7 cells at 10 uM after 48 hrs by neutral red method; type: functional
Method in brief: as §2

MCF7 [12] = experiment: Induction of apoptosis in human MCF7 cells assessed as chromosome fragmentation at 10 uM after 16 hrs by fluorescent microscopy; type: functional, cell-based
Method in brief: as §4

[13] = target: T1, Peroxisome proliferator-activated receptor gamma (Homo sapiens); experiment: Activation of PPARgamma transfected in human MCF7 cells at 100 to 300 uM after 48 hrs by luciferase reporter gene assay; type: cell-based
Method in brief: as §1

[14] = target: T1, Peroxisome proliferator-activated receptor gamma (Homo sapiens); experiment: Activation of PPARgamma transfected in human MDA-MB-231 cells at 100 to 300 uM after 48 hrs by luciferase reporter gene assay; type: cell-based
Method in brief: as §1

MCF7 [15] = experiment: Induction of apoptosis in human MCF7 cells assessed as chromosome fragmentation at 30 uM by fluorescent microscopy; type: functional, cell-based; details: TDE = time-dependent effect
[16] = target: T1, Peroxisome proliferator-activated receptor gamma (Homo sapiens); experiment: Activation of GAL4 fused human PPARgamma ligand binding domain transfected in african green monkey CV1 cells at 10 uM by CAT reporter assay; type: cell-based; details: CV-1

For `O=C(NCCSSCCNC(=O)/C(Cc1ccc(O)c(Br)c1)=N/O)/C(Cc1ccc(O)c(Br)c1)=N/O` [PSAMMAPLIN A], the Activity (T47D [1]) was “Active”, the IC50 [2] was 0.0042 µM and the AC50 (NCI-H1299) was 7.5 µM. The Activity [3] was “Active”, the Activity (T47D [4]) was “Active” and the Activity [5] was “Active”. For the same molecule, the IC50 (MCF7 [6]) was 5 µM, the Activity (MCF7 [7]) was “inactive” and the Activity (MCF7 [8]) was “Active”. It also gave an Activity (MCF7 [9]) of 36%, an EC50 [10] of 5.7 µM and an Activity (MCF7 [11]) of 62%. The Activity (MCF7 [12]) was “Active”.

In the case of `COc1ccc2c(c1)c(CC(=O)O)c(C)n2C(=O)c1ccc(Cl)cc1`, the Activity [13] is reported as “inactive” and the Activity [14] is reported as “inactive”.

With `CC(=O)O[C@H]1C(=O)[C@@]2(C)[C@H]([C@H](OC(=O)c3ccccc3)[C@]3(O)C[C@H](OC(=O)[C@H](O)[C@@H](NC(=O)c4ccccc4)c4ccccc4)C(C)=C1C3(C)C)[C@]1(OC(C)=O)CO[C@@H]1C[C@@H]2O` the Activity (MCF7 [15]) was “tde”.

For `CC1(COc2ccc(CC3SC(=O)NC3=O)cc2)CCCCC1` (configuration not stated), the Activity [16] was “Active”.
